Test results published in ChEMBL document CHEMBL4689842, “EUbOPEN Chemogenomics Library wave 1” (2021).

System: Fibroblast
Test: Multiplex assay against human fibroblast
Type: toxicity, cell-based
How it was run: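 On a CQ1 microscope at 37°C and 5% CO2, live cells were imaged after compound addition. They had been stained at seeding with Hoechst33342, BioTracker Green Microtubule Cytoskeleton Dye, MitoTracker Red and Annexin V Alexa Fluor 680. CellPathfinder machine-learning gating assigned cells to Hoechst high-intensity objects or normal cells, normal cells to healthy, pyknosed or fragmented nuclei, and pyknosed cells to mitotic or apoptotic. Tubulin, mitochondrial-mass and membrane-permeability phenotypes are per cents of healthy-nucleus cells.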

[1] = 12 h, 1 µM, compound concentration 1 uM, replicate 1
[2] = 12 h, 1 µM, compound concentration 1 uM, replicate 2
[3] = 12 h, 10 µM, compound concentration 10 uM, replicate 1
[4] = 12 h, 10 µM, compound concentration 10 uM, replicate 2
[5] = 24 h, 1 µM, compound concentration 1 uM, replicate 1
[6] = 24 h, 1 µM, compound concentration 1 uM, replicate 2
[7] = 24 h, 10 µM, compound concentration 10 uM, replicate 1
[8] = 24 h, 10 µM, compound concentration 10 uM, replicate 2
[9] = 48 h, 1 µM, compound concentration 1 uM, replicate 1
[10] = 48 h, 1 µM, compound concentration 1 uM, replicate 2
[11] = 48 h, 10 µM, compound concentration 10 uM, replicate 1
[12] = 48 h, 10 µM, compound concentration 10 uM, replicate 2

SMILES: Cl.NC[C@@H]1O[C@H](C23CC4CC(CC(C4)C2)C3)Cc2c1ccc(O)c2O
- Population Apoptotic (%) [1]: 60%
- Population Fragmented Nuclei (%) [1]: 28%
- Population Healthy Nuclei (%) [1]: 51%
- Population Hoechst High Intensity Objects (%) [1]: 12%
- Population Membrane Permeable-Phenotype (%) [1]: 16%
- Population Mitochondria Different-Phenotype (%) [1]: 1%
- Population Mitotic Cells (%) [1]: 40%
- Population Normal (%) [1]: 87%
- Population Pyknosed Nuclei (%) [1]: 20%
- Population Tubulin-Different-Phenotype (%) [1]: 24%
- Total Cell Count [1]: 171
- Population Apoptotic (%) [2]: 0%
- Population Fragmented Nuclei (%) [2]: 6%
- Population Healthy Nuclei (%) [2]: 91%
- Population Hoechst High Intensity Objects (%) [2]: 3%
- Population Membrane Permeable-Phenotype (%) [2]: 2%
- Population Mitochondria Different-Phenotype (%) [2]: 9%
- Population Mitotic Cells (%) [2]: 100%
- Population Normal (%) [2]: 96%
- Population Pyknosed Nuclei (%) [2]: 2%
- Population Tubulin-Different-Phenotype (%) [2]: 10%
- Total Cell Count [2]: 95
- Population Apoptotic (%) [3]: 44%
- Population Fragmented Nuclei (%) [3]: 29%
- Population Healthy Nuclei (%) [3]: 42%
- Population Hoechst High Intensity Objects (%) [3]: 15%
- Population Membrane Permeable-Phenotype (%) [3]: 8%
- Population Mitochondria Different-Phenotype (%) [3]: 9%
- Population Mitotic Cells (%) [3]: 55%
- Population Normal (%) [3]: 84%
- Population Pyknosed Nuclei (%) [3]: 28%
- Population Tubulin-Different-Phenotype (%) [3]: 46%
- Total Cell Count [3]: 205
- Population Apoptotic (%) [4]: 52%
- Population Fragmented Nuclei (%) [4]: 39%
- Population Healthy Nuclei (%) [4]: 32%
- Population Hoechst High Intensity Objects (%) [4]: 10%
- Population Membrane Permeable-Phenotype (%) [4]: 9%
- Population Mitochondria Different-Phenotype (%) [4]: 22%
- Population Mitotic Cells (%) [4]: 47%
- Population Normal (%) [4]: 89%
- Population Pyknosed Nuclei (%) [4]: 27%
- Population Tubulin-Different-Phenotype (%) [4]: 27%
- Total Cell Count [4]: 76
- Population Apoptotic (%) [5]: 50%
- Population Fragmented Nuclei (%) [5]: 32%
- Population Healthy Nuclei (%) [5]: 55%
- Population Hoechst High Intensity Objects (%) [5]: 14%
- Population Membrane Permeable-Phenotype (%) [5]: 14%
- Population Mitochondria Different-Phenotype (%) [5]: 0%
- Population Mitotic Cells (%) [5]: 50%
- Population Normal (%) [5]: 85%
- Population Pyknosed Nuclei (%) [5]: 12%
- Population Tubulin-Different-Phenotype (%) [5]: 26%
- Total Cell Count [5]: 213
- Population Apoptotic (%) [6]: 42%
- Population Fragmented Nuclei (%) [6]: 8%
- Population Healthy Nuclei (%) [6]: 85%
- Population Hoechst High Intensity Objects (%) [6]: 2%
- Population Membrane Permeable-Phenotype (%) [6]: 5%
- Population Mitochondria Different-Phenotype (%) [6]: 10%
- Population Mitotic Cells (%) [6]: 57%
- Population Normal (%) [6]: 97%
- Population Pyknosed Nuclei (%) [6]: 6%
- Population Tubulin-Different-Phenotype (%) [6]: 12%
- Total Cell Count [6]: 114
- Population Apoptotic (%) [7]: 58%
- Population Fragmented Nuclei (%) [7]: 17%
- Population Healthy Nuclei (%) [7]: 52%
- Population Hoechst High Intensity Objects (%) [7]: 29%
- Population Membrane Permeable-Phenotype (%) [7]: 5%
- Population Mitochondria Different-Phenotype (%) [7]: 16%
- Population Mitotic Cells (%) [7]: 41%
- Population Normal (%) [7]: 70%
- Population Pyknosed Nuclei (%) [7]: 30%
- Population Tubulin-Different-Phenotype (%) [7]: 50%
- Total Cell Count [7]: 181
- Population Apoptotic (%) [8]: 92%
- Population Fragmented Nuclei (%) [8]: 50%
- Population Healthy Nuclei (%) [8]: 29%
- Population Hoechst High Intensity Objects (%) [8]: 18%
- Population Membrane Permeable-Phenotype (%) [8]: 26%
- Population Mitochondria Different-Phenotype (%) [8]: 26%
- Population Mitotic Cells (%) [8]: 7%
- Population Normal (%) [8]: 81%
- Population Pyknosed Nuclei (%) [8]: 20%
- Population Tubulin-Different-Phenotype (%) [8]: 26%
- Total Cell Count [8]: 80
- Population Apoptotic (%) [9]: 87%
- Population Fragmented Nuclei (%) [9]: 36%
- Population Healthy Nuclei (%) [9]: 59%
- Population Hoechst High Intensity Objects (%) [9]: 11%
- Population Membrane Permeable-Phenotype (%) [9]: 10%
- Population Mitotic Cells (%) [9]: 12%
- Population Normal (%) [9]: 88%
- Population Pyknosed Nuclei (%) [9]: 4%
- Population Tubulin-Different-Phenotype (%) [9]: 13%
- Total Cell Count [9]: 212
- Population Apoptotic (%) [10]: 100%
- Population Fragmented Nuclei (%) [10]: 21%
- Population Healthy Nuclei (%) [10]: 77%
- Population Hoechst High Intensity Objects (%) [10]: 10%
- Population Membrane Permeable-Phenotype (%) [10]: 16%
- Population Mitochondria Different-Phenotype (%) [10]: 0%
- Population Mitotic Cells (%) [10]: 0%
- Population Normal (%) [10]: 89%
- Population Pyknosed Nuclei (%) [10]: 0%
- Population Tubulin-Different-Phenotype (%) [10]: 21%
- Total Cell Count [10]: 114
- Population Apoptotic (%) [11]: 66%
- Population Fragmented Nuclei (%) [11]: 32%
- Population Healthy Nuclei (%) [11]: 43%
- Population Hoechst High Intensity Objects (%) [11]: 24%
- Population Membrane Permeable-Phenotype (%) [11]: 50%
- Population Mitochondria Different-Phenotype (%) [11]: 5%
- Population Mitotic Cells (%) [11]: 33%
- Population Normal (%) [11]: 75%
- Population Pyknosed Nuclei (%) [11]: 23%
- Population Tubulin-Different-Phenotype (%) [11]: 46%
- Total Cell Count [11]: 169
- Population Apoptotic (%) [12]: 100%
- Population Fragmented Nuclei (%) [12]: 50%
- Population Healthy Nuclei (%) [12]: 48%
- Population Hoechst High Intensity Objects (%) [12]: 17%
- Population Membrane Permeable-Phenotype (%) [12]: 14%
- Population Mitochondria Different-Phenotype (%) [12]: 1%
- Population Mitotic Cells (%) [12]: 0%
- Population Normal (%) [12]: 82%
- Population Pyknosed Nuclei (%) [12]: 1%
- Population Tubulin-Different-Phenotype (%) [12]: 43%
- Total Cell Count [12]: 236

SMILES: Cc1ccc(NC(=O)Nc2cc(C(F)(F)F)ccc2F)cc1Nc1ccc2c(c1)NC(=O)/C2=C\c1ccc[nH]1
- Population Apoptotic (%) [1]: 36%
- Population Fragmented Nuclei (%) [1]: 13%
- Population Healthy Nuclei (%) [1]: 59%
- Population Hoechst High Intensity Objects (%) [1]: 10%
- Population Membrane Permeable-Phenotype (%) [1]: 58%
- Population Mitochondria Different-Phenotype (%) [1]: 0%
- Population Mitotic Cells (%) [1]: 63%
- Population Normal (%) [1]: 89%
- Population Pyknosed Nuclei (%) [1]: 27%
- Population Tubulin-Different-Phenotype (%) [1]: 36%
- Total Cell Count [1]: 178
- Population Apoptotic (%) [2]: 100%
- Population Fragmented Nuclei (%) [2]: 60%
- Population Healthy Nuclei (%) [2]: 36%
- Population Hoechst High Intensity Objects (%) [2]: 50%
- Population Membrane Permeable-Phenotype (%) [2]: 63%
- Population Mitochondria Different-Phenotype (%) [2]: 18%
- Population Mitotic Cells (%) [2]: 0%
- Population Normal (%) [2]: 49%
- Population Pyknosed Nuclei (%) [2]: 3%
- Population Tubulin-Different-Phenotype (%) [2]: 54%
- Total Cell Count [2]: 61
- Population Apoptotic (%) [3]: 66%
- Population Fragmented Nuclei (%) [3]: 15%
- Population Healthy Nuclei (%) [3]: 52%
- Population Hoechst High Intensity Objects (%) [3]: 17%
- Population Membrane Permeable-Phenotype (%) [3]: 4%
- Population Mitochondria Different-Phenotype (%) [3]: 3%
- Population Mitotic Cells (%) [3]: 33%
- Population Normal (%) [3]: 82%
- Population Pyknosed Nuclei (%) [3]: 32%
- Population Tubulin-Different-Phenotype (%) [3]: 5%
- Total Cell Count [3]: 210
- Population Apoptotic (%) [4]: 20%
- Population Fragmented Nuclei (%) [4]: 50%
- Population Healthy Nuclei (%) [4]: 40%
- Population Hoechst High Intensity Objects (%) [4]: 20%
- Population Membrane Permeable-Phenotype (%) [4]: 0%
- Population Mitochondria Different-Phenotype (%) [4]: 19%
- Population Mitotic Cells (%) [4]: 80%
- Population Normal (%) [4]: 80%
- Population Pyknosed Nuclei (%) [4]: 9%
- Population Tubulin-Different-Phenotype (%) [4]: 0%
- Total Cell Count [4]: 65
- Population Apoptotic (%) [5]: 28%
- Population Fragmented Nuclei (%) [5]: 10%
- Population Healthy Nuclei (%) [5]: 61%
- Population Hoechst High Intensity Objects (%) [5]: 8%
- Population Membrane Permeable-Phenotype (%) [5]: 51%
- Population Mitochondria Different-Phenotype (%) [5]: 0%
- Population Mitotic Cells (%) [5]: 71%
- Population Normal (%) [5]: 91%
- Population Pyknosed Nuclei (%) [5]: 27%
- Population Tubulin-Different-Phenotype (%) [5]: 31%
- Total Cell Count [5]: 179
- Population Apoptotic (%) [6]: 100%
- Population Fragmented Nuclei (%) [6]: 61%
- Population Healthy Nuclei (%) [6]: 34%
- Population Hoechst High Intensity Objects (%) [6]: 55%
- Population Membrane Permeable-Phenotype (%) [6]: 55%
- Population Mitochondria Different-Phenotype (%) [6]: 11%
- Population Mitotic Cells (%) [6]: 0%
- Population Normal (%) [6]: 44%
- Population Pyknosed Nuclei (%) [6]: 3%
- Population Tubulin-Different-Phenotype (%) [6]: 55%
- Total Cell Count [6]: 59
- Population Apoptotic (%) [7]: 51%
- Population Fragmented Nuclei (%) [7]: 18%
- Population Healthy Nuclei (%) [7]: 61%
- Population Hoechst High Intensity Objects (%) [7]: 17%
- Population Membrane Permeable-Phenotype (%) [7]: 5%
- Population Mitochondria Different-Phenotype (%) [7]: 3%
- Population Mitotic Cells (%) [7]: 48%
- Population Normal (%) [7]: 82%
- Population Pyknosed Nuclei (%) [7]: 20%
- Population Tubulin-Different-Phenotype (%) [7]: 5%
- Total Cell Count [7]: 237
- Population Apoptotic (%) [8]: 50%
- Population Fragmented Nuclei (%) [8]: 54%
- Population Healthy Nuclei (%) [8]: 41%
- Population Hoechst High Intensity Objects (%) [8]: 29%
- Population Membrane Permeable-Phenotype (%) [8]: 0%
- Population Mitochondria Different-Phenotype (%) [8]: 5%
- Population Mitotic Cells (%) [8]: 50%
- Population Normal (%) [8]: 70%
- Population Pyknosed Nuclei (%) [8]: 4%
- Population Tubulin-Different-Phenotype (%) [8]: 10%
- Total Cell Count [8]: 65
